The record followed here is ChEMBL document CHEMBL1127529, “Antipsoriatic anthrones with modulated redox properties. 2. Novel derivatives of chrysarobin and isochrysarobin--antiproliferative activity and 5-lipoxygenase inhibition” (J Med Chem, 1994).

Data set [1] addresses T1, Arachidonate 5-lipoxygenase (Bos taurus, UniProt Q9BEG3).
T1 sequence (Q9BEG3 whole entry): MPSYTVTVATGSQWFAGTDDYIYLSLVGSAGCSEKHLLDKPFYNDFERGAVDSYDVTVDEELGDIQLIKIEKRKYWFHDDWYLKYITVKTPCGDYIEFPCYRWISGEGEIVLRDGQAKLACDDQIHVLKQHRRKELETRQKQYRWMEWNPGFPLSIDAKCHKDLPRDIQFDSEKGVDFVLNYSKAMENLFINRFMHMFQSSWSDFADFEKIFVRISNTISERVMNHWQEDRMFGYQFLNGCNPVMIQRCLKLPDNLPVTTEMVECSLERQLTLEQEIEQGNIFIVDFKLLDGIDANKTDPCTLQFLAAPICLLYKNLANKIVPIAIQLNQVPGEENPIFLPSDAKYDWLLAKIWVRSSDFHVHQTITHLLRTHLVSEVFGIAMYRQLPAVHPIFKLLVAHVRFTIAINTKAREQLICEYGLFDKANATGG
The experiment in a line: Inhibition of 5-lipoxygenase in bovine polymorphonuclear leukocytes. In kind it is cell-based. In outline:
(§1)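 Bovine PMNL (10^7 cells/mL) were stimulated with Ca-ionophore. Compound was preincubated for 15 min at 37 °C.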

A short description of data set [2]: Partition coefficient (logP) (HPLC). In kind it is physicochemical. Particulars: octanol/water. In outline:
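Reversed-phase HPLC with MeOH/water/HOAc (77-23-0.1) as eluant, adjusted to pH 5.5 with concentrated NH3.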

Data set [3] concerns HaCaT. The experiment in a line: Antiproliferative activity against HaCaT cells. It counts as functional, cell-based. As to conditions: Homo sapiens. The gist of the method:
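HaCaT human keratinocytes were kept in DMEM with 10% FCS, penicillin and streptomycin at 37 °C under 8% CO2. After 48 h the cells were detached with trypsin/EDTA and counted by phase-contrast microscopy.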

The subject of data set [4] is Liposome. As to the kind of experiment: Inhibition of 2,2'-azobis(2-aminopropane)hydrochloride (AAPH) induced lipid peroxidation in bovine brain phospholipid liposomes. It counts as functional, subcellular, Bos taurus.
Data set [5] in a line: Deoxyribose degradation assay as hydroxy radical formation. It counts as functional. The gist of the method: (§2)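 2-Deoxy-D-ribose (2 mM) was incubated with FeCl3 (0.1 mM) and compound (75 μM) in KH2PO4-KOH buffer pH 7.4 (30 mM) for 2 h at 37 °C with shaking. TBA-reactive material was read at 532 nm. Result is µmol malondialdehyde per mmol deoxyribose.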
Data set [6] can be described thus: Reducing activity against 2,2-diphenyl-1-picrylhydrazyl (DPPH) with equimolar compound. It counts as functional. The gist of the method: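 Test compound and DPPH, each 10⁻⁴ M in acetone/PBS (1-1 v/v), mixed 1 mL + 1 mL. DPPH reduction followed spectrophotometrically at 516 nm. Reciprocal DPPH concentration plotted against time gave straight lines, and second-order rate constants (M⁻¹ s⁻¹) were taken from the slopes. Values are means, N = 3-6. Highly reactive compounds gave approximate values only.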
On the technique in general: Loss of DPPH colour is used to gauge radical scavenging.

Data set [7] in a line: Deoxyribose degradation as a measure of hydroxy radical formation. In kind it is functional. In outline:
as §2

For data set [8], the target named is T2, Polyunsaturated fatty acid 5-lipoxygenase (Homo sapiens, UniProt P09917).
T2 sequence (P09917 whole entry): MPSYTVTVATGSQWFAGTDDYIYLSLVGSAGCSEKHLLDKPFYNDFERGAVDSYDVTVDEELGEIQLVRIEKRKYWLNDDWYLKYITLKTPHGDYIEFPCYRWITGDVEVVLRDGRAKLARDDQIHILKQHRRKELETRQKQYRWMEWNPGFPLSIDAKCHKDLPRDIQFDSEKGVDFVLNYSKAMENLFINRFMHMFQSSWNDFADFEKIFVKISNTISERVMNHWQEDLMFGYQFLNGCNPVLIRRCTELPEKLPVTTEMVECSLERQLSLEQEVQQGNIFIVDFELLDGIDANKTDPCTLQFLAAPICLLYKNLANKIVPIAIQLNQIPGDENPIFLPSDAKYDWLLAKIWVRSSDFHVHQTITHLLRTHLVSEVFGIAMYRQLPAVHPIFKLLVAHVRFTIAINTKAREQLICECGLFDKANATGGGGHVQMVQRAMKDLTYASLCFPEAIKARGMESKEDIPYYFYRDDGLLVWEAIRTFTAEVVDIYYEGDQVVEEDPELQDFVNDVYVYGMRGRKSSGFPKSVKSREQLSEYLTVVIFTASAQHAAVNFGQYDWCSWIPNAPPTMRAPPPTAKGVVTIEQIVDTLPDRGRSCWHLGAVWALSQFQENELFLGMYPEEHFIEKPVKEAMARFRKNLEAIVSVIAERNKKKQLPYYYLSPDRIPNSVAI
The experiment in a line: Inhibitory concentration against arachidonic acid 5-lipoxygenation. It counts as functional. The gist of the method:
as §1

For orientation: IC50 means the midpoint of a concentration-inhibition curve. A high value points to weaker potency. Usually logP stands for the decadic logarithm of the partition coefficient of the neutral form, usually between octanol and water.

On to `O=C1c2c(O)cccc2Cc2cc(Cc3ccc(O)cc3O)cc(O)c21`, for which the IC50 in data set [1] was determined as 7 µM; in data set [3], 0.5 µM; in data set [4], 16 µM. In data set [2], this compound yielded a logP of 3.67. Besides, the DD (uM of MDA mM-1) in data set [5] stood at 3.26. The compound further gave a kDPPH in data set [6] of 39.3 M⁻¹ s⁻¹.
Consider `Cc1ccc(Cc2ccc3c(c2O)C(=O)c2c(O)cccc2C3)cc1`, for which the IC50 in data set [1] is above 30 µM. Moreover, in data set [2], the logP was 6.04. For the same compound, the DD (uM of MDA mM-1) in data set [5] was below 0.25. Further, in data set [6], the kDPPH is 8.5 M⁻¹ s⁻¹.
Turning to `COc1c(OC)c(OC(C)=O)c2cc(Cl)ccc2c1OC(C)=O` [LONAPALENE], the IC50 was 3.2 µM in data set [3] and above 50 µM in data set [4]. For the same compound, the DD (uM of MDA mM-1) in data set [5] is below 0.15.
Take `O=C1c2c(O)cccc2Cc2ccc(Cc3ccc(O)cc3O)c(O)c21`: the IC50 in data set [1] was 5 µM; in data set [3], 1.5 µM; in data set [4], 16 µM. Also, the logP in data set [2] was 3.68. The compound further returned a DD (uM of MDA mM-1) in data set [7] of 0.34. The kDPPH in data set [6] was above 100 M⁻¹ s⁻¹.
As to `O=C1c2c(O)cccc2Cc2cc(Cc3ccc(O)cc3)cc(O)c21`, the results for the IC50 in data set [1], in data set [3] and in data set [4] were above 30 µM, 0.4 µM and 14 µM, respectively. The logP in data set [2] was 4.52. Moreover, in data set [5], the DD (uM of MDA mM-1) was determined as 0.27. The compound also registered a kDPPH in data set [6] of 12.6 M⁻¹ s⁻¹.
Take `O=C(O)c1ccccc1Cc1ccc2c(c1O)C(=O)c1c(O)cccc1C2`: the IC50 in data set [1] is 4 µM; in data set [3], above 5 µM; in data set [4] it was 42 µM. The compound also gave a lipophilicity (logP) in data set [2] of 4.48. In addition, the DD (uM of MDA mM-1) in data set [7] was 1.2. The compound further showed a kDPPH in data set [6] of 16.9 M⁻¹ s⁻¹.
Consider `O=C1c2c(O)cccc2Cc2cccc(O)c21` [ANTHRALIN], for which the results for the IC50 in data set [8], in data set [3] and in data set [4] were 7 µM, 0.2 µM and 79 µM, respectively. In data set [6], this compound registered a kDPPH of 24.2 M⁻¹ s⁻¹.
Take `O=C1c2c(O)cccc2Cc2ccc(CCCc3ccc(O)cc3)c(O)c21`: the IC50 in data set [1] amounted to 2 µM; in data set [3], 0.4 µM; in data set [4], 50 µM. For the same compound, in data set [2], the logP was determined as 5.27. In addition, in data set [7], the DD (uM of MDA mM-1) was below 0.15. Besides, the kDPPH in data set [6] is above 100 M⁻¹ s⁻¹.
